This is an account of results in the array DNA melting data of Ke et al. (doi:10.1101/2024.01.08.574731).

Series [1] in a line: melting temperature; fluorescence melt of hairpins on a sequencing array, two-state fit, raised by 9.35 °C to match UV melts. The conditions noted are these: sodium 0.088 M. Summed up: (§1)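 Two-state fits, bootstrapped, provided melting temperature and folding enthalpy from Cy3 fluorescence normalised to pre-quench Cy3 and to control constructs. Library hairpins with annealed Cy3 and quencher oligos were imaged on a sequenced MiSeq flow cell in 50 mM Na-HEPES pH 8.0, 25 mM NaCl, at 2.5 °C intervals up to 60 °C. Four replicates were combined with inverse-variance weighting. A 9.35 °C upward shift was applied to fitted temperatures to match UV melts.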

The nature of series [2]: folding enthalpy; higher = less favourable; fluorescence melt of hairpins on a sequencing array, two-state fit. To be noted: sodium 0.088 M. The method in brief: as §1

Take GCGCCAGCGAAAGCTCGC (((..(((....)))))): the Tm in series [1] came out at 45 °C. Besides, in series [2], the folding enthalpy was -8.39 kcal/mol.

Regarding GGTGTAGAAATACACC ((((((....)))))), in series [1], the Tm was determined as 53.7 °C. Moreover, the folding enthalpy in series [2] was -29.6 kcal/mol.

For the sequence GACACCGGAAACGGCATC ((..(((....)))..)), in series [1], the Tm amounted to 25.4 °C. The folding enthalpy in series [2] is -9.17 kcal/mol.

In the case of GATCTCACCGAGATC ((((((...)))))), the Tm in series [1] worked out at 55.2 °C. For the same sequence, in series [2], the folding enthalpy is -36.5 kcal/mol.

On to GTACACGAAAGTGACTAC ((((((....)))..))), for which the Tm in series [1] was 37.2 °C. Further, the folding enthalpy in series [2] was -15.4 kcal/mol.

As to GAGTTAGCGAAAGCTCTC (((..(((....)))))), in series [1], the Tm was 35.1 °C. For the same sequence, in series [2], the folding enthalpy was -11.5 kcal/mol.

With GATGAGCGAAAGCTGATC (((.(((....))).))), the Tm in series [1] was found to be 45.9 °C. Also, in series [2], the folding enthalpy was -22.1 kcal/mol.

As for GGCTCTCGAAAGAGCGCC (((.(((....))).))), the Tm in series [1] is 56.4 °C. For the same sequence, the folding enthalpy in series [2] was -34.6 kcal/mol.

On to GCACCGGGAAACCGGCAC (..((((....))))..), for which the Tm in series [1] worked out at 28.3 °C. Besides, the folding enthalpy in series [2] was -8.06 kcal/mol.

For the sequence GCACCCGAAAGGGCCTGC ((((((....)))..))), the Tm in series [1] was 34.5 °C. Also, the folding enthalpy in series [2] was -13.4 kcal/mol.

Turning to GCAGGAGGAAACTCCCAC (..((((....))))..), in series [1], the Tm was 25.8 °C. In addition, in series [2], the folding enthalpy was -16.8 kcal/mol.

Consider GCCTAGCGAAAGCAAGGC ((((.((....)).)))), for which, in series [1], the Tm came out at 67.2 °C. Also, the folding enthalpy in series [2] is -29.3 kcal/mol.

On to GATCATACTAATGATC ((((((....)))))), for which, in series [1], the Tm is 46.8 °C. Moreover, in series [2], the folding enthalpy was -34.9 kcal/mol.

Consider GAGGTAGGAAACTACCTC (((((((....))))))), for which, in series [1], the Tm is 60 °C. In addition, in series [2], the folding enthalpy was -37.2 kcal/mol.

In the case of GTGCAAGAAATTGCAC ((((((....)))))), the Tm in series [1] stood at 56.6 °C. For the same sequence, the folding enthalpy in series [2] was -36.2 kcal/mol.

Turning to GGACCCGGAAACAGGTCC (((((.(....).))))), the Tm in series [1] came to 49.4 °C. Moreover, in series [2], the folding enthalpy is -39.7 kcal/mol.

In the case of GCACCGCGAAAGCGTCGC ((..(((....)))..)), in series [1], the Tm stood at 41.2 °C. The folding enthalpy in series [2] is -12.8 kcal/mol.

In the case of GATAACGCGAAAGCGATC (((..(((....)))))), the Tm in series [1] was found to be 24.1 °C. For the same sequence, in series [2], the folding enthalpy was -10.2 kcal/mol.

With GATCTGAGACAGATC ((((((...)))))), the Tm in series [1] amounted to 46.8 °C. The folding enthalpy in series [2] was -42.3 kcal/mol.

GCGCGGCGAAAGCTACGC (((..((....))..))): the Tm in series [1] was found to be 64.1 °C. Besides, the folding enthalpy in series [2] was -19.8 kcal/mol.

As to GGTTGTGGAAACATAGCC ((.(.((....)).).)), in series [1], the Tm is 31.6 °C. The folding enthalpy in series [2] was -19.1 kcal/mol.

As for GGGCAGGGAAACTTGCCC (((((.(....).))))), the Tm in series [1] is 55.9 °C. Further, the folding enthalpy in series [2] is -47.7 kcal/mol.

For the sequence GGGAACGAAAGTTGTCCC ((((((....)))..))), the Tm in series [1] was 36.4 °C. Also, the folding enthalpy in series [2] was -18.1 kcal/mol.

With GGGTCGGGAAACCAACCC ((((.((....)).)))), the Tm in series [1] was determined as 47.1 °C. The folding enthalpy in series [2] is -35.2 kcal/mol.

Turning to GATCAGGGGACTGATC ((((((....)))))), in series [1], the Tm was 53.8 °C. For the same sequence, the folding enthalpy in series [2] was -32.5 kcal/mol.

For GTAGCCGAAAGGCAGTAC ((((((....)))..))), in series [1], the Tm came out at 30.4 °C. For the same sequence, the folding enthalpy in series [2] was -9.03 kcal/mol.

As to GCAGACGAAAGTCTTTGC ((((((....)))..))), the Tm in series [1] was found to be 37.1 °C. Also, the folding enthalpy in series [2] was -14.4 kcal/mol.

GAATTTGGAAACAAATCC (.(((((....))))).): the Tm in series [1] was found to be 29.2 °C. Also, in series [2], the folding enthalpy was -13.9 kcal/mol.

For the sequence GATCCTTTTCAGGATC ((((((....)))))), in series [1], the Tm came to 52.6 °C. Further, the folding enthalpy in series [2] is -32.6 kcal/mol.

With GATCAGCGAACTGATC ((((((....)))))), the Tm in series [1] is 49.3 °C. The folding enthalpy in series [2] is -34.4 kcal/mol.

For the sequence GATCTTGCTAAGATC ((((((...)))))), in series [1], the Tm was found to be 45.4 °C. The folding enthalpy in series [2] was -31.8 kcal/mol.

In the case of GTGACTCGAAAGAGCAC (((.(((....)))))), the Tm in series [1] was found to be 48.1 °C. Also, the folding enthalpy in series [2] was -26.2 kcal/mol.

Regarding GTAGCACGAAAGTGTTAC (((.(((....))).))), the Tm in series [1] amounted to 51.5 °C. Also, in series [2], the folding enthalpy is -29.2 kcal/mol.

Regarding GCGAATGCTCGC ((((....)))), the Tm in series [1] is 57.7 °C. Moreover, the folding enthalpy in series [2] was -11.5 kcal/mol.

For GTGACGGGAAACTGTCGC (.(((.(....).))).), in series [1], the Tm is 45.8 °C. Also, in series [2], the folding enthalpy is -28.2 kcal/mol.

Turning to GCGTAATCGAAAGATCGC (((..(((....)))))), the Tm in series [1] was found to be 45.6 °C. Also, the folding enthalpy in series [2] was -25.1 kcal/mol.

With TAGGAGAAATCCTA (((((....))))), the Tm in series [1] was determined as 25.9 °C. Besides, in series [2], the folding enthalpy was -8.63 kcal/mol.

In the case of GTCACCGAAAGGTGCGAC ((((((....)))..))), in series [1], the Tm was 58.5 °C. In series [2], the folding enthalpy was -13 kcal/mol.

In the case of GAAACCGAAAGGTATTTC ((((((....)))..))), the Tm in series [1] amounted to 26.6 °C. Further, in series [2], the folding enthalpy was -12.4 kcal/mol.

As to GCGTATCGAAAGATGCGC (((.(((....))).))), in series [1], the Tm turned out to be 66.3 °C. Besides, the folding enthalpy in series [2] was -43.8 kcal/mol.

In the case of GATCTCATACGAGATC ((((((....)))))), the Tm in series [1] worked out at 52.6 °C. Also, in series [2], the folding enthalpy was -37.8 kcal/mol.

Take GCCGATCCGAAAGGAGGC (((..(((....)))))): the Tm in series [1] was 52.7 °C. Also, in series [2], the folding enthalpy is -36.8 kcal/mol.

For CGTGCGGAAACGCTACG ((((((....))).))), the Tm in series [1] came out at 50.6 °C. Besides, the folding enthalpy in series [2] is -27.6 kcal/mol.

Consider GATCGTGGGCACGATC ((((((....)))))), for which the Tm in series [1] was determined as 56.8 °C. The folding enthalpy in series [2] was -40.1 kcal/mol.

In the case of CTTTTGAAAAAAAG (((((....))))), the Tm in series [1] is 30.1 °C. Besides, in series [2], the folding enthalpy was -7.85 kcal/mol.

Turning to GAAAATGCGAAAGCATTC (((..(((....)))))), the Tm in series [1] came to 32.7 °C. Besides, in series [2], the folding enthalpy is -10 kcal/mol.

In the case of CCAGAGAAATCTGG (((((....))))), the Tm in series [1] came out at 44.4 °C. In series [2], the folding enthalpy was -19.2 kcal/mol.

For the sequence GCAGCCGAAAGGCTTGC ((((((....))).))), the Tm in series [1] came out at 62 °C. In addition, in series [2], the folding enthalpy was -15.3 kcal/mol.

Take GCGATAGCGAAAGCTCGC (((..(((....)))))): in series [1], the Tm was 51.5 °C. The folding enthalpy in series [2] is -18.5 kcal/mol.

As for GTACGGGGAAACCCGCAC ((.((((....)))).)), the Tm in series [1] is 54.3 °C. Besides, the folding enthalpy in series [2] was -18.6 kcal/mol.

As to GATCATATTTATGATC ((((((....)))))), the Tm in series [1] is 50.3 °C. Further, the folding enthalpy in series [2] was -41.2 kcal/mol.

In the case of CGACCGGAAACGGTTCG ((((((....))).))), the Tm in series [1] worked out at 49.2 °C. Moreover, the folding enthalpy in series [2] was -20.1 kcal/mol.

On to GACATTGGAAACAATGCC (.(((((....))))).), for which the Tm in series [1] amounted to 38.1 °C. In series [2], the folding enthalpy was -21.5 kcal/mol.

Consider GTCACGCGAAAGCGCGAC (((.(((....))).))), for which the Tm in series [1] turned out to be 58.9 °C. For the same sequence, the folding enthalpy in series [2] is -29.6 kcal/mol.

With CGCCGTCGGAAACGAGCG (((..(((....)))))), in series [1], the Tm was 50.3 °C. Moreover, the folding enthalpy in series [2] is -28.4 kcal/mol.
